Among the data in ChEMBL document CHEMBL1811853, “Design and evaluation of 3-aminopyrazolopyridinone kinase inhibitors inspired by the natural product indirubin” (Bioorg Med Chem, 2011) are inhibition values, retold here.

Test [1] addresses T1, Protein kinase C zeta type (Homo sapiens) (UniProt Q05513).
T1 sequence (whole entry): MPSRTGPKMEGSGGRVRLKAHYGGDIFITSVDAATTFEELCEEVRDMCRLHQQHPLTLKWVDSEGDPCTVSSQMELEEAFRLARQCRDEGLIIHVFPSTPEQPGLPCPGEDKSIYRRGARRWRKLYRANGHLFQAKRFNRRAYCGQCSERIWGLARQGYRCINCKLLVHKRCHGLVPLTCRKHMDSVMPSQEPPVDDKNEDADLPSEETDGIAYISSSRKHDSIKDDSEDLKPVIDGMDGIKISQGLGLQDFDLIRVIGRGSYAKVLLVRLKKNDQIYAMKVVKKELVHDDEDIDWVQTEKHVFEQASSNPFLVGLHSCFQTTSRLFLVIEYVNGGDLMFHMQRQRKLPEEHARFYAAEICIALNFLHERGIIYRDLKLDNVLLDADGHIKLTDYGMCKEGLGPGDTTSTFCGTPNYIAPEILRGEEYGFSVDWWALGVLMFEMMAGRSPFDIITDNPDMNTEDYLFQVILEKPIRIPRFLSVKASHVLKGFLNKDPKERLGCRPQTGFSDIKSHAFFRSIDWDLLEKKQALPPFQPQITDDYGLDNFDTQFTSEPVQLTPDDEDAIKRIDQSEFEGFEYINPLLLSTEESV
Description: Inhibition of PKCz at 30 uM by microfluidic mobility shift assay. The gist of the method:
(§1)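 Single-concentration screen, singlicate, 30 uM final (diluted from 1 mM DMSO solutions), fluorescently tagged peptide substrate appropriate to each kinase, ATP at apparent Km for each protein. Phosphorylated and unphosphorylated peptides separated electrophoretically; conversion is the phosphorylated peak area over the sum of both peaks. No-inhibitor and no-ATP controls; H89 reference on each plate.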

Test [2] concerns the target Tyrosine-protein kinase Fyn (Homo sapiens, UniProt P06241). In words: Inhibition of FYN at 30 uM by microfluidic mobility shift assay. The procedure, abridged: as §1
Test [3] addresses Tyrosine-protein kinase Lyn (Homo sapiens, UniProt P07948). In words: Inhibition of LYN at 30 uM by microfluidic mobility shift assay. The procedure, abridged: as §1
The target in test [4] is RAC-alpha serine/threonine-protein kinase (Homo sapiens) (UniProt P31749). In words: Inhibition of AKT1 at 30 uM by microfluidic mobility shift assay. The gist of the method: as §1
RAC-alpha serine/threonine-protein kinase (Homo sapiens), sequence (P31749 whole entry): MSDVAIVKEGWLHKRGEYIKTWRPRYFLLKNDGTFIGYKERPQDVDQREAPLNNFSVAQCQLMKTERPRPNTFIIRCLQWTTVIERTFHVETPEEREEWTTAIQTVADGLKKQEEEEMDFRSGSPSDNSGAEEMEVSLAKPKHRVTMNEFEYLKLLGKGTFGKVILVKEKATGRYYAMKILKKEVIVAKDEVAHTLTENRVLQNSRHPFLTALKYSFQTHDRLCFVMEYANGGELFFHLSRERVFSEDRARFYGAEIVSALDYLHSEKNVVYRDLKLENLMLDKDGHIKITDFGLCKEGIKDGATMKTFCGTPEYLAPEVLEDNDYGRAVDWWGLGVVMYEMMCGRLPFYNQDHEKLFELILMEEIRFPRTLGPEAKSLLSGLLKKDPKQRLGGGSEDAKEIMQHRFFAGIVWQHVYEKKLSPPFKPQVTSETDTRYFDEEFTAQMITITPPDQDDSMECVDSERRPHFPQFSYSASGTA
The target in test [5] is MAP kinase-activated protein kinase 2 (Homo sapiens, UniProt P49137). Description: Inhibition of MAPKAPK2 at 30 uM by microfluidic mobility shift assay. The gist of the method:
as §1

The target of test [6] is Serine/threonine-protein kinase Chk2 (Homo sapiens, UniProt O96017). In words: Inhibition of CHK2 at 30 uM by microfluidic mobility shift assay. The procedure, abridged: as §1
Serine/threonine-protein kinase Chk2, sequence (O96017 whole entry): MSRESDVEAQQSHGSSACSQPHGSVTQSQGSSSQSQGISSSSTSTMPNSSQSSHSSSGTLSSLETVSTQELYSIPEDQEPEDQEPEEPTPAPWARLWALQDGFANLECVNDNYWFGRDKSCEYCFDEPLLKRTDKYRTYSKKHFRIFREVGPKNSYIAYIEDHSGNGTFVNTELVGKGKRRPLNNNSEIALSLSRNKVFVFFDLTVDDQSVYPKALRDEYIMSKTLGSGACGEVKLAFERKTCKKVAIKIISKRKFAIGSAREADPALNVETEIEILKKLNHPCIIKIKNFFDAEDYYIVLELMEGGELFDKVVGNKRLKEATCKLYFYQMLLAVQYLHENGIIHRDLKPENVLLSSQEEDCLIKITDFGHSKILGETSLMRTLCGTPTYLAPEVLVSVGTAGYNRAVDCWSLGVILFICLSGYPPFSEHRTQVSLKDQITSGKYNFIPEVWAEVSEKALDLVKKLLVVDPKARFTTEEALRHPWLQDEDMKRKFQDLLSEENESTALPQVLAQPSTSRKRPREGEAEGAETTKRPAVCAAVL
Test [7] deals with T2, Serine/threonine-protein kinase Chk1 (Homo sapiens) (UniProt O14757).
T2 sequence (whole entry): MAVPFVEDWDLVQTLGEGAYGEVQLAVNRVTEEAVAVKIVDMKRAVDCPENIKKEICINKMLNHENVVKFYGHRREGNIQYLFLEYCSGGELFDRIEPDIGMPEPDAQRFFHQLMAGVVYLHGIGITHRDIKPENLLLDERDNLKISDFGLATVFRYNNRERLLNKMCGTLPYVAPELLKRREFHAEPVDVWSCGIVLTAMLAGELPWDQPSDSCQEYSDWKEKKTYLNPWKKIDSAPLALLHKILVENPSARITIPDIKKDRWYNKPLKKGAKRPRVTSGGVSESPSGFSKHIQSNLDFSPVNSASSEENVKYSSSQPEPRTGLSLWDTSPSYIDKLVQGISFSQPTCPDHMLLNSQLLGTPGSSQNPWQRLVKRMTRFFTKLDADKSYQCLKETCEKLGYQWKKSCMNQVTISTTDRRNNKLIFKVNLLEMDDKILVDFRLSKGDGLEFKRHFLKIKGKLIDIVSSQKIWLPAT
In words: Inhibition of CHK1 at 30 uM by microfluidic mobility shift assay. The gist of the method:
as §1

The target in test [8] is Tyrosine-protein kinase Lck (Homo sapiens, UniProt P06239). In words: Inhibition of LCK at 30 uM by microfluidic mobility shift assay. The gist of the method:
as §1

Test [9] has as its target Mitogen-activated protein kinase 1 (Homo sapiens) (UniProt P28482). Description: Inhibition of ERK2 at 30 uM by microfluidic mobility shift assay. The procedure, abridged: as §1
The target of test [10] is RAC-beta serine/threonine-protein kinase (Homo sapiens) (UniProt P31751). In words: Inhibition of AKT2 at 30 uM by microfluidic mobility shift assay. The procedure, abridged: as §1
RAC-beta serine/threonine-protein kinase (Homo sapiens), sequence (P31751 whole entry): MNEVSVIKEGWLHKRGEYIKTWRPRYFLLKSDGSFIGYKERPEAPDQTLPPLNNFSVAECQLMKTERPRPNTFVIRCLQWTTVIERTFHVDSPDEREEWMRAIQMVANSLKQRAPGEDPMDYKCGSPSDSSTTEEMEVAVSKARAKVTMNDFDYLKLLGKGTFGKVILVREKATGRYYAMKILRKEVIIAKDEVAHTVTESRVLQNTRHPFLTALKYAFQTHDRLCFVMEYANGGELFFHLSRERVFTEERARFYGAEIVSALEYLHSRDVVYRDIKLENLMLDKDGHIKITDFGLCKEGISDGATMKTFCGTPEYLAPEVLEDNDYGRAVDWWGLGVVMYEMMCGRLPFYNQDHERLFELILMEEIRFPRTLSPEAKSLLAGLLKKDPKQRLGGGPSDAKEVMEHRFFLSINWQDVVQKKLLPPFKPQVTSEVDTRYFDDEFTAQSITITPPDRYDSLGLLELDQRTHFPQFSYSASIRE
The target in test [11] is Insulin receptor (Homo sapiens) (UniProt P06213). Description: Inhibition of INSR at 30 uM by microfluidic mobility shift assay. The procedure, abridged:
as §1

In test [12] the target is Mitogen-activated protein kinase 3 (Homo sapiens) (UniProt P27361). In words: Inhibition of ERK1 at 30 uM by microfluidic mobility shift assay. The gist of the method: as §1
Mitogen-activated protein kinase 3 (Homo sapiens), sequence (P27361 whole entry): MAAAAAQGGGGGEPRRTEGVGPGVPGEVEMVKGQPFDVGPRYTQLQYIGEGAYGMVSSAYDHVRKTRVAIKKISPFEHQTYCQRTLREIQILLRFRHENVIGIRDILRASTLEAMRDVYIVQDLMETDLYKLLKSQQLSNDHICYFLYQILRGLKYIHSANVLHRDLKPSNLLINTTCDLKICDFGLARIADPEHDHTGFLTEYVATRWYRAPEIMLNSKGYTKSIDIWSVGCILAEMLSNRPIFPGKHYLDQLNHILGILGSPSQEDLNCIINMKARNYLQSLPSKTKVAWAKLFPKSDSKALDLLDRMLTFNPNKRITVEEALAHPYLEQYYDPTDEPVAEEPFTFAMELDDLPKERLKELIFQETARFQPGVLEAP
For test [13], the target named is T3, Aurora kinase A (Homo sapiens) (UniProt O14965).
T3 sequence (whole entry): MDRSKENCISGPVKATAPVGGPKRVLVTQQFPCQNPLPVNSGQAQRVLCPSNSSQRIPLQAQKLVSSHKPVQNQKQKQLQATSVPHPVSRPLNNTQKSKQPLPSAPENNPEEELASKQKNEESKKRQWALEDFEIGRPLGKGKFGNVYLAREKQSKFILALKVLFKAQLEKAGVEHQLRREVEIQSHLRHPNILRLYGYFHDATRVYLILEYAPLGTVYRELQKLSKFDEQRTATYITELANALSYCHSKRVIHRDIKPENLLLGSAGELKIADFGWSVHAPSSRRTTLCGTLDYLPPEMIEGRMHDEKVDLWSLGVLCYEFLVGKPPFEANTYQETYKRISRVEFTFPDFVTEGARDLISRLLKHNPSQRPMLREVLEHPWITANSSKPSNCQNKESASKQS
Description: Inhibition of AurA at 30 uM by microfluidic mobility shift assay. The gist of the method: as §1

The target of test [14] is Ribosomal protein S6 kinase alpha-1 (Homo sapiens) (UniProt Q15418). In words: Inhibition of RSK1 at 30 uM by microfluidic mobility shift assay. The procedure, abridged: as §1
Ribosomal protein S6 kinase alpha-1 (Homo sapiens), sequence (Q15418 whole entry): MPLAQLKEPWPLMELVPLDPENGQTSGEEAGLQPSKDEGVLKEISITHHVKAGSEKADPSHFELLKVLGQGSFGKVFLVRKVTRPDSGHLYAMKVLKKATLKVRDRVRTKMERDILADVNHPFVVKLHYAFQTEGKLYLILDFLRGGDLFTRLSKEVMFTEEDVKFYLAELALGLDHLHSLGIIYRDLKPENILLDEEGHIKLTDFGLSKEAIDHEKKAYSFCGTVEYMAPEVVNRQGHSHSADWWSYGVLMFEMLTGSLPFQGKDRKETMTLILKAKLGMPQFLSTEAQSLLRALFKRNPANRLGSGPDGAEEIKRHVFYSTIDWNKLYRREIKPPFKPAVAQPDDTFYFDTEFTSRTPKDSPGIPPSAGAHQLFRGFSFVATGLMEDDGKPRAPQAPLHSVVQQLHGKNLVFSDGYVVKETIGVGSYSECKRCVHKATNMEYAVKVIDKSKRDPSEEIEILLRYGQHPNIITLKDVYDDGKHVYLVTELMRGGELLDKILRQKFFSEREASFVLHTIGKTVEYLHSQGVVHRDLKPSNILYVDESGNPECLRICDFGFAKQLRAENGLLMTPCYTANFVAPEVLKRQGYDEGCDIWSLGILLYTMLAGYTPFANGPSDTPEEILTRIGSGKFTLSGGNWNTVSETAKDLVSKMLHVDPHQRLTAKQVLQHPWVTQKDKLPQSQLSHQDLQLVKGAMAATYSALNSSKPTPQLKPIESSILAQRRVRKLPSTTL
Test [15] concerns the target T4, MAP kinase-activated protein kinase 5 (Homo sapiens) (UniProt Q8IW41).
T4 sequence (whole entry): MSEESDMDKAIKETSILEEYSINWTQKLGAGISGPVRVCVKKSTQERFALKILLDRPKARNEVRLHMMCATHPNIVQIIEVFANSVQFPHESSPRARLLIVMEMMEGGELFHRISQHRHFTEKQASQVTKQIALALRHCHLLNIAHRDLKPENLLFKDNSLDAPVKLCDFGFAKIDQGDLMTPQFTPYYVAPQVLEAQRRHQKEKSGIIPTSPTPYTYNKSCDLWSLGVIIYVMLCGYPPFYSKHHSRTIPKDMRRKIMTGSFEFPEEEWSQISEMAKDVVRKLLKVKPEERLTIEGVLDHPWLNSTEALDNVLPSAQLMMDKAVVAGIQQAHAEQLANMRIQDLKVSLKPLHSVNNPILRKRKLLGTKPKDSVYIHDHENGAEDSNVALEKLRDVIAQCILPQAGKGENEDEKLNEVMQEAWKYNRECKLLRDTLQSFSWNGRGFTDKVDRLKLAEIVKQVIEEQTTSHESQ
In words: Inhibition of PRAK1 at 30 uM by microfluidic mobility shift assay. The gist of the method: as §1

For test [16], the target named is Glycogen synthase kinase-3 beta (Homo sapiens) (UniProt P49841). In words: Inhibition of GSK3B at 30 uM by microfluidic mobility shift assay. The gist of the method:
as §1

Glycogen synthase kinase-3 beta (Homo sapiens), sequence (P49841 whole entry, looked up): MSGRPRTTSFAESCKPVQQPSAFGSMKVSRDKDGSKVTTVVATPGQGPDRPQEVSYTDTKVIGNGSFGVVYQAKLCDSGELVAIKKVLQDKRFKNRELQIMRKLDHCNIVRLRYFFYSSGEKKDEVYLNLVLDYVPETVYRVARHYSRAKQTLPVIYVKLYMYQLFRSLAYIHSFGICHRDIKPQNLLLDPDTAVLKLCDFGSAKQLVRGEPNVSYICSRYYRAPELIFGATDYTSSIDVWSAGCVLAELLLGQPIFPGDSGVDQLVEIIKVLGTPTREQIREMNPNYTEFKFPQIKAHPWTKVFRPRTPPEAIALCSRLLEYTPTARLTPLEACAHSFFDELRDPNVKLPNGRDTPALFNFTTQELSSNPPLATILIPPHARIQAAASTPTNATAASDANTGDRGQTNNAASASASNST
Tyrosine-protein kinase Lyn, sequence (P07948 2-512 limits assumed): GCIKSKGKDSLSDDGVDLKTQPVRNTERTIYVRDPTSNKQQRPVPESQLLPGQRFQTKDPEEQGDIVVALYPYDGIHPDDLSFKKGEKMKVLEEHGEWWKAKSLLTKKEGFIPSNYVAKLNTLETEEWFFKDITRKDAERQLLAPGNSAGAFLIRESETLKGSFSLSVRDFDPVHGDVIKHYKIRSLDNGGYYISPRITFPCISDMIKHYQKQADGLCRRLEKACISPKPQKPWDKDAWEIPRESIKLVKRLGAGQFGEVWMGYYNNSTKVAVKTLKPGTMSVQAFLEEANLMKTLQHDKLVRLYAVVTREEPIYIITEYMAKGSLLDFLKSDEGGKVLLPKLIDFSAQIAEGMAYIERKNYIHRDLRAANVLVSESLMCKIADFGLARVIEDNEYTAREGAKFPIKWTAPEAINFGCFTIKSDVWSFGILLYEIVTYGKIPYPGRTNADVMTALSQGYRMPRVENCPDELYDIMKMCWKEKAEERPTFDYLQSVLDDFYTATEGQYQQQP
Tyrosine-protein kinase Fyn, sequence (P06241 2-537 limits assumed): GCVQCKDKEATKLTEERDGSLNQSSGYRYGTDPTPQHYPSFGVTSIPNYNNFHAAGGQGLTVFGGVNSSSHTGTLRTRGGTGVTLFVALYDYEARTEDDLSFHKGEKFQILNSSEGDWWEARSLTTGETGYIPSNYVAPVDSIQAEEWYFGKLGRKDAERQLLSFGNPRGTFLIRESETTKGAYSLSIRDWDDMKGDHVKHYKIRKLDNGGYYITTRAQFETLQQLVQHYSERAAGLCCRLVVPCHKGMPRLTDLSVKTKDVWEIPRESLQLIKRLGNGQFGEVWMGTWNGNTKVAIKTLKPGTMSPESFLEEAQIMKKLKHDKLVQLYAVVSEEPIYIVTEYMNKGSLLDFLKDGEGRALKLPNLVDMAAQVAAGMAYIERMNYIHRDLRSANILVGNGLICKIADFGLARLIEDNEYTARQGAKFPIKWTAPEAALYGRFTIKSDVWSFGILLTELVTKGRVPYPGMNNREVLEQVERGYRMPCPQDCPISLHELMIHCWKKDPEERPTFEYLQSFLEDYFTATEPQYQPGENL
Tyrosine-protein kinase Lck, sequence (P06239 2-509 limits assumed): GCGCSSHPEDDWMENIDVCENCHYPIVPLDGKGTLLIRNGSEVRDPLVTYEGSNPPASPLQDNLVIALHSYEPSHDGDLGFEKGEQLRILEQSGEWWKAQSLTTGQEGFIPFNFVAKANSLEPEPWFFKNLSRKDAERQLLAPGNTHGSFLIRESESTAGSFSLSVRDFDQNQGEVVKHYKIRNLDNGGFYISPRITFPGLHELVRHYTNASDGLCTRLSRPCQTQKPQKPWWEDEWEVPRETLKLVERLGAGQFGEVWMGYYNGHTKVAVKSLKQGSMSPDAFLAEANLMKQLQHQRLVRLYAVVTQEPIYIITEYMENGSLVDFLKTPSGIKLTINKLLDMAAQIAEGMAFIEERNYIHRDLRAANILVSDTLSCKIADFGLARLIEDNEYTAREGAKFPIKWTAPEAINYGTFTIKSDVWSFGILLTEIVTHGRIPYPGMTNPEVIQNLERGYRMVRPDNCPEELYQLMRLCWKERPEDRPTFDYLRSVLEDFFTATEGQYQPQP
Mitogen-activated protein kinase 1 (Homo sapiens), sequence (P28482 whole entry): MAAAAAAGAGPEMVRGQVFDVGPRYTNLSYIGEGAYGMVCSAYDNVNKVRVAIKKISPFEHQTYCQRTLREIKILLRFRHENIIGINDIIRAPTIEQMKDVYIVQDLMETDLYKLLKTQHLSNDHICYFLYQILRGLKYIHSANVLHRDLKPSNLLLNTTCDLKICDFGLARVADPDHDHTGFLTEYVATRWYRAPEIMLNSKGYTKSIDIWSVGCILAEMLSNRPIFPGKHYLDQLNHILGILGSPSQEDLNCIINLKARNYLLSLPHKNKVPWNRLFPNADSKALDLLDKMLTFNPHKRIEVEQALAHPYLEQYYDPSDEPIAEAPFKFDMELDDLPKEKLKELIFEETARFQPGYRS

With `CC(C)(C)c1cc2nn(-c3ccccc3)c(N)c2c(=O)[nH]1`, the inhibition was -1% in test [1]; 9% in [2]; 8% in test [3]; 7% in test [4]; 6% in test [5]; 5% in test [6]. The inhibition stood at 11% in test [7]; 8% in [8]; 18% in test [9]; 3% in test [10]; 4% in test [11]; 21% in [12]. Moreover, the inhibition in [13] came to 9%; in test [14], 5%; in [15], 2%; in test [16], 31%.
In the case of `Cc1cc2[nH]nc(N)c2c(N2CCCCC2)n1`, the inhibition in test [1] is 43%; in test [2], 53%; in [3] it was 45%; in test [4], 36%; in test [5], -1%; in test [6] it was 33%. For the same compound, the inhibition is 11% in test [7]; 48% in test [8]; 6% in test [9]; 11% in test [10]; 9% in [11]; 6% in test [12]. Further, the inhibition in test [13] is 84%; in test [14] it was 46%; in test [15] it was 10%; in [16] it was 55%.
As for `CN1CCN(c2ccc(-c3cc4[nH]nc(N)c4c(=O)[nH]3)cc2)CC1`, the inhibition worked out at 35% in [1]; 76% in test [2]; 76% in [3]; 9% in test [4]; 55% in test [5]; 68% in [6]. Moreover, the inhibition in test [7] is 54%; in test [8], 74%; in test [9], -2%; in test [10], 6%; in [11] it was 17%; in [12], 4%. For the same compound, the inhibition was determined as 51% in test [13], 26% in test [14], 11% in test [15] and 42% in test [16].
With `COc1ccc(-c2cc3[nH]nc(N)c3c(=O)[nH]2)cc1`, the inhibition in test [1] is 7%; in test [2], 50%; in test [3] it was 56%; in test [4] it was 21%; in test [5], 59%; in [6], 43%. The inhibition in test [7] stood at 14%; in test [8], 54%; in test [9], 12%; in [10], 11%; in test [11], 6%; in test [12], 13%. In addition, the inhibition in test [13] came out at 49%; in [14] it was 7%; in [15], 7%; in test [16], 78%.
With `COCCNc1nc(C)cc2c1c(N)nn2C`, the inhibition in test [1] is -10%; in test [2], -1%; in test [3] it was 6%; in test [4], 6%; in test [5] it was 6%; in test [6], -2%. Besides, the inhibition in [7] was 7%; in test [8], 1%; in [9], 8%; in [10], -3%; in test [11], 0%; in test [12], 5%. Moreover, the inhibition was 15% in [13], -4% in test [14], 5% in [15] and 1% in test [16].
As to `Nc1n[nH]c2cc(-c3cccnc3)[nH]c(=O)c12`, the inhibition in test [1] turned out to be 1%; in [2], 24%; in test [3], 39%; in test [4], 7%; in test [5], 40%; in [6], 27%. The inhibition in [7] came out at 9%; in [8], 34%; in test [9], 14%; in test [10] it was 8%; in [11] it was 7%; in test [12], 19%. The inhibition in test [13] was 42%; in test [14], 11%; in test [15], 12%; in test [16], 71%.

In general, inhibition refers to the relative decrease from the control value, in per cent.
